Laboratory results reported in ChEMBL document CHEMBL3792377, “Synthesis and characterization of a series of chiral alkoxymethyl morpholine analogs as dopamine receptor 4 (D4R) antagonists” (Bioorg Med Chem Lett, 2016).

Key:
D(4) dopamine receptor = target: T1, D(4) dopamine receptor (Homo sapiens, UniProt P21917); experiment: Displacement of [3H]-Spiperone from human recombinant dopamine D4 receptor expressed in CHOK1 cells; type: cell-based, CHO-K1
T1 sequence (P21917 whole entry): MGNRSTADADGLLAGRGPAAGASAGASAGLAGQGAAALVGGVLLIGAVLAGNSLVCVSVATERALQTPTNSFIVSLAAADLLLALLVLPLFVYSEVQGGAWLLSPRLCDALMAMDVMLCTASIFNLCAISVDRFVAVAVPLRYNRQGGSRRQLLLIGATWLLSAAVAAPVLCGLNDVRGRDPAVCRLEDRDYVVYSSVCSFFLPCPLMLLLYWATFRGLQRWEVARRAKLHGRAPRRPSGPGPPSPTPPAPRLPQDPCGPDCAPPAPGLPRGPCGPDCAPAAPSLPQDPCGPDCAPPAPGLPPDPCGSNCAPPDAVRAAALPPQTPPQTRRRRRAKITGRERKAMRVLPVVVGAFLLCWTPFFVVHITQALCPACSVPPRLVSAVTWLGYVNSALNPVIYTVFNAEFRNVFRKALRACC
Procedure, shortened: (§1)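 Radioligand binding at human D4 receptor using [3H]-spiperone, run as a contract assay in duplicate. IC50 and Ki were derived from concentration–response data. Single-point values are % inhibition of specific binding at 10 µM test compound.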

[1] = target: T2, D(4) dopamine receptor (Homo sapiens) (UniProt P21917); experiment: Displacement of [3H]-Spiperone from human recombinant dopamine D4 receptor expressed in CHOK1 cells at 10 uM relative to control; type: cell-based; settings: CHO-K1; procedure, shortened: as §1
T2 sequence (whole entry): T1 sequence (P21917 whole entry)

[2] = Fraction unbound in human plasma by equilibrium dialysis method; type: ADME, cell-free
Plasma = experiment: Fraction unbound in rat plasma by equilibrium dialysis method; type: ADME, cell-free
D(2) dopamine receptor [3] = target: T3, D(2) dopamine receptor (Homo sapiens, UniProt P14416); experiment: Displacement of [3H]-Spiperone from human recombinant dopamine D2L receptor expressed in CHO cells at 10 uM relative to control; type: cell-based
T3 sequence (P14416 whole entry): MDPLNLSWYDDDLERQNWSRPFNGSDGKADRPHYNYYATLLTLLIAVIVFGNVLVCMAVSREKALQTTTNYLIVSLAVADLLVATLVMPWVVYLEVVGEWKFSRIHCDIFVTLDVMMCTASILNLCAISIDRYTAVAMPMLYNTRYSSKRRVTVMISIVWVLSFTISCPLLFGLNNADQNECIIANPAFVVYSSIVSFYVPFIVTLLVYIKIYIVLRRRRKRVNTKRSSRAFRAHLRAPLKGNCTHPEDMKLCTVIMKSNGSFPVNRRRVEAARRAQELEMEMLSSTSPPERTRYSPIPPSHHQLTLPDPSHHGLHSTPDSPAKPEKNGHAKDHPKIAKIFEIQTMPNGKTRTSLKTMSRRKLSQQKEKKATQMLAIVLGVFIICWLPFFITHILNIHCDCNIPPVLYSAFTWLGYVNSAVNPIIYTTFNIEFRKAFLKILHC
Procedure, shortened: (§2)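 Off-target dopamine receptor radioligand binding (D1, D2L, D2S, D3, D5), run as a contract assay. Test compound at a single concentration of 10 µM, reported as % inhibition of specific binding, measured in duplicate.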

D(1A) dopamine receptor = D(1A) dopamine receptor (Homo sapiens, UniProt P21728); experiment: Displacement of [3H]-SCH-23390 from human recombinant dopamine D1 receptor expressed in CHO cells at 10 uM relative to control; type: cell-based; procedure, shortened: as §2
D(1A) dopamine receptor, sequence (P21728 whole entry): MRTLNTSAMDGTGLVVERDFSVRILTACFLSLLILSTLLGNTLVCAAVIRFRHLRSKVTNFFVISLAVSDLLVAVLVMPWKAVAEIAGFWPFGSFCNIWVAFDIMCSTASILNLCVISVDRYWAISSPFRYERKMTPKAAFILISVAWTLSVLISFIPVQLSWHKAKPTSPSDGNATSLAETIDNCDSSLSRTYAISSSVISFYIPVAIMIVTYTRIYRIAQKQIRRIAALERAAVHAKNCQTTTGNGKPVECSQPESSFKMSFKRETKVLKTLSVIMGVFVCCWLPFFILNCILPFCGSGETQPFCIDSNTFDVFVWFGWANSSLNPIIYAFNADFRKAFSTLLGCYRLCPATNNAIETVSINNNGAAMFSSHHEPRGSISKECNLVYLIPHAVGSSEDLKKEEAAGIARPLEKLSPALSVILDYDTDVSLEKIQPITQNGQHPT

D(2) dopamine receptor [4] = target: T3, D(2) dopamine receptor; experiment: Displacement of [3H]-Spiperone from human recombinant dopamine D2S receptor expressed in CHO cells at 10 uM relative to control; type: cell-based; procedure, shortened: as §2
D(3) dopamine receptor = D(3) dopamine receptor (Homo sapiens, UniProt P35462); experiment: Displacement of [3H]-Spiperone from human recombinant dopamine D3 receptor expressed in CHO cells at 10 uM relative to control; type: cell-based; procedure, shortened: as §2
D(3) dopamine receptor, sequence (P35462 whole entry): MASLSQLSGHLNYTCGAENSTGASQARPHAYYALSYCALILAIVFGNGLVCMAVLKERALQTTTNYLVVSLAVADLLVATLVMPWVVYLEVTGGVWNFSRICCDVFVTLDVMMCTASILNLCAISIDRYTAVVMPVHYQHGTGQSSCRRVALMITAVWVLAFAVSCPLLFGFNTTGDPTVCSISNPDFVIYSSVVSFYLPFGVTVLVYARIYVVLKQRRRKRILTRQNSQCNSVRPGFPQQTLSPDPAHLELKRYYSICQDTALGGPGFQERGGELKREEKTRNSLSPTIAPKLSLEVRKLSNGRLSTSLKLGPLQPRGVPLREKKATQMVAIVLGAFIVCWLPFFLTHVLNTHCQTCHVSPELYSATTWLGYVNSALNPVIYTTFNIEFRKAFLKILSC

D(1B) dopamine receptor = D(1B) dopamine receptor (Homo sapiens, UniProt P21918); experiment: Displacement of [3H]-SCH-23390 from human recombinant dopamine D5 receptor expressed in CHO cells at 10 uM relative to control; type: cell-based; procedure, shortened: as §2
D(1B) dopamine receptor, sequence (P21918 whole entry): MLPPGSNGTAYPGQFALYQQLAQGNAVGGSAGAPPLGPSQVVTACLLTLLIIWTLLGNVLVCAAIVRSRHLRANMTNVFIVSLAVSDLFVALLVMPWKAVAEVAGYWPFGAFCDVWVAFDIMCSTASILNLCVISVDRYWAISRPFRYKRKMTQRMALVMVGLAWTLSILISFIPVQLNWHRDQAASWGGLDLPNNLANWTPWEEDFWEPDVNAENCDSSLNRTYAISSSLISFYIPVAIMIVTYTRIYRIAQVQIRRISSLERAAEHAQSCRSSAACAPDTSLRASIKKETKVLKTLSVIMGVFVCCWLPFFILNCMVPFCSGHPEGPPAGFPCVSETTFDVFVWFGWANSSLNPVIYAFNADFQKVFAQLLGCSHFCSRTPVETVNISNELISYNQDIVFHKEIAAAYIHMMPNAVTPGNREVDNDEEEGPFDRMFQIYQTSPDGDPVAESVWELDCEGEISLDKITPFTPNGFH

Row | Structure (SMILES) | IC50 (D(4) dopamine receptor) | Ki (D(4) dopamine receptor) | also measured
1 | COc1cccc(OC[C@@H]2CN(Cc3ccc(Cl)cc3)CCO2)c1 | 130 nM | 36 nM | –
2 | COc1ccc(CN2CCO[C@H](COc3ccc(OC)cc3)C2)cc1 | 380 nM | 110 nM | –
3 | Fc1ccc(CN2CCO[C@H](COc3ccccc3)C2)cc1Cl | 62 nM | 170 nM | –
4 | COc1ccc(CN2CCO[C@H](COc3cccc(C#N)c3)C2)cc1Cl | 130 nM | 36 nM | –
5 | COc1cc(CN2CCO[C@H](COc3ccccc3)C2)ccc1F | 42 nM | 11.6 nM | –
6 | COc1ccc(CN2CCO[C@H](COc3ccccc3)C2)cc1OC | 150 nM | 43 nM | –
7 | COc1cc(CN2CCO[C@H](COc3ccccn3)C2)ccc1Cl | – | – | inhibition [1]: 34%
8 | Clc1ccc(CN2CCO[C@H](COc3ccccc3)C2)cc1Cl | 97 nM | 27 nM | Fu [2]: 0.002; Fu (Plasma): 0.006
9 | COc1ccc2c(CN3CCO[C@H](COc4ccccc4)C3)c[nH]c2c1 | 19.5 nM | 5.4 nM | inhibition (D(2) dopamine receptor [3]): 87%; inhibition (D(1A) dopamine receptor): < 50%; inhibition (D(2) dopamine receptor [4]): 82%; inhibition (D(3) dopamine receptor): 70%; inhibition (D(1B) dopamine receptor): < 50%; Fu [2]: 0.037; Fu (Plasma): 0.075
10 | COc1ccc(CN2CCO[C@H](COc3ccccc3)C2)cc1 | 160 nM | 44 nM | –
11 | c1ccc(OC[C@@H]2CN(Cc3ccc4ccccc4n3)CCO2)cc1 | 1110 nM | 310 nM | –
12 | c1ccc(OC[C@@H]2CN(Cc3ncn4ccccc34)CCO2)cc1 | 130 nM | 35 nM | inhibition (D(2) dopamine receptor [4]): < 50%
13 | COc1cc(CN2CCO[C@H](COc3cccc(F)n3)C2)ccc1Cl | – | – | inhibition [1]: -3%
14 | COc1cc(CN2CCO[C@H](COc3cccc(C#N)c3)C2)ccc1Cl | 100 nM | 28 nM | –
15 | FC1(F)Oc2ccc(CN3CCO[C@H](COc4ccccc4)C3)cc2O1 | 260 nM | 72 nM | –
16 | c1ccc(OC[C@@H]2CN(Cc3n[nH]c4ccccc34)CCO2)cc1 | 65 nM | 18.1 nM | inhibition (D(2) dopamine receptor [4]): < 50%
17 | Clc1ccc(CN2CCO[C@H](COc3cccc(Cl)n3)C2)cc1 | 100 nM | 29 nM | Fu [2]: 0.004; Fu (Plasma): 0.008
18 | COc1ccc(CN2CCO[C@H](COc3ccccn3)C2)cc1 | – | – | inhibition [1]: 57%
19 | Fc1cccc(OC[C@@H]2CN(Cc3ccc(Cl)cc3)CCO2)n1 | 460 nM | 130 nM | –
20 | Fc1ccc(OC[C@@H]2CN(Cc3ccc(Cl)cc3)CCO2)cc1 | 38 nM | 10.4 nM | inhibition (D(2) dopamine receptor [3]): 83%; inhibition (D(1A) dopamine receptor): < 50%; inhibition (D(2) dopamine receptor [4]): 79%; inhibition (D(3) dopamine receptor): 51%; inhibition (D(1B) dopamine receptor): < 50%
21 | Fc1cccc2[nH]cc(CN3CCO[C@H](COc4ccccc4)C3)c12 | 3830 nM | 1060 nM | –
22 | Fc1ccc2c(CN3CCO[C@H](COc4cccc(F)n4)C3)c[nH]c2c1 | 76 nM | 21 nM | inhibition (D(2) dopamine receptor [4]): < 50%; Fu [2]: 0.009; Fu (Plasma): 0.015
23 | Fc1cc(CN2CCO[C@H](COc3ccccc3)C2)ccc1C(F)(F)F | 58 nM | 16.2 nM | Fu [2]: 0.002; Fu (Plasma): 0.007
24 | Clc1ccc(CN2CCO[C@H](COc3ccccn3)C2)cc1 | 2630 nM | 730 nM | –
25 | COc1ccc(CN2CCO[C@H](COc3cncnc3)C2)cc1 | – | – | inhibition [1]: -4%

Row | Structure (SMILES) | IC50 (D(4) dopamine receptor) | Ki (D(4) dopamine receptor) | also measured
26 | Clc1ccc(CN2CCO[C@H](COc3cncnc3)C2)cc1 | – | – | inhibition [1]: 76%
27 | COc1ccc(CN2CCO[C@H](COc3cccc(F)c3)C2)cc1 | 92 nM | 26 nM | –
28 | COc1ccc(CN2CCO[C@H](COc3ccccc3)C2)cc1Cl | 38 nM | 10.4 nM | inhibition (D(2) dopamine receptor [4]): < 50%; Fu [2]: 0.01; Fu (Plasma): 0.019
29 | c1ccc(OC[C@@H]2CN(Cc3cccc4cc[nH]c34)CCO2)cc1 | 130 nM | 37 nM | –
30 | Fc1ccc(CN2CCO[C@H](COc3ccccc3)C2)cc1C(F)(F)F | 320 nM | 89 nM | –
31 | Cc1ccc(CN2CCO[C@H](COc3ccccc3)C2)cc1C | 45 nM | 12.3 nM | inhibition (D(2) dopamine receptor [4]): < 50%
32 | Clc1ccc(CN2CCO[C@H](COc3ncccn3)C2)cc1 | – | – | inhibition [1]: 31%
33 | COc1ccc(CN2CCO[C@@H](COc3ccccc3)C2)cc1Cl | – | – | inhibition [1]: 35%
34 | COc1ccc(CN2CCO[C@H](COc3cccnc3)C2)cc1 | 210 nM | 59 nM | –
35 | CSc1ccc(CN2CCO[C@H](COc3ccccc3)C2)cc1 | 58 nM | 16.1 nM | –
36 | COc1ccc(CN2CCO[C@H](COc3ccc(F)cc3)C2)cc1 | 47 nM | 13.1 nM | inhibition (D(2) dopamine receptor [3]): 88%; inhibition (D(1A) dopamine receptor): < 50%; inhibition (D(2) dopamine receptor [4]): 82%; inhibition (D(3) dopamine receptor): 76%; inhibition (D(1B) dopamine receptor): < 50%
37 | FC(F)(F)Oc1ccc(CN2CCO[C@H](COc3ccccc3)C2)cc1 | 180 nM | 51 nM | –
38 | Clc1ccc2[nH]cc(CN3CCO[C@H](COc4ccccc4)C3)c2c1 | 130 nM | 37 nM | –
39 | COc1ccc(CN2CCO[C@H](COc3ccccn3)C2)cc1Cl | – | – | inhibition [1]: 37%
40 | Fc1cc(CN2CCO[C@H](COc3ccccc3)C2)ccc1Cl | 69 nM | 19.1 nM | Fu [2]: 0.006; Fu (Plasma): 0.012
41 | COc1ccc(OC[C@@H]2CN(Cc3ccc(Cl)cc3)CCO2)cc1 | 150 nM | 42 nM | –
42 | COc1ccc(CN2CCO[C@H](COc3cccc(F)c3)C2)cc1Cl | 39 nM | 10.8 nM | inhibition (D(2) dopamine receptor [4]): < 50%; Fu [2]: 0.006; Fu (Plasma): 0.013
43 | c1ccc(OC[C@@H]2CN(Cc3ccc4ccccc4c3)CCO2)cc1 | 64 nM | 17.8 nM | –
44 | COc1cc(CN2CCO[C@H](COc3cccc(F)c3)C2)ccc1Cl | 37 nM | 10.1 nM | inhibition (D(2) dopamine receptor [4]): < 50%; Fu [2]: 0.011; Fu (Plasma): 0.014
45 | c1ccc(OC[C@@H]2CN(Cc3cn4ccccc4n3)CCO2)cc1 | 590 nM | 160 nM | Fu [2]: 0.057; Fu (Plasma): 0.215
46 | Clc1ccc(CN2CCO[C@H](COc3cccnc3)C2)cc1 | 103 nM | 47 nM | –
47 | COc1ccc(CN2CCO[C@H](COc3cccc(F)n3)C2)cc1Cl | 260 nM | 73 nM | –
48 | COc1ccc(CN2CCO[C@H](COc3ncccn3)C2)cc1 | – | – | inhibition [1]: 8%
49 | COc1ccc2[nH]cc(CN3CCO[C@H](COc4ccccc4)C3)c2c1 | 460 nM | 130 nM | –
50 | Fc1ccc(CN2CCO[C@H](COc3ccccc3)C2)cc1F | 530 nM | 150 nM | –
